Test results as given in ChEMBL document CHEMBL4376812 (J Med Chem, 2019).
≈ marks a conversion by molar mass, not a printed value.

What was measured:
[1] = AUC in C57BL/6 mouse at 10 mg/kg, po; type: ADME, organism-based; settings: in vivo
Method in brief: (§1)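 Oral PK: single dose of 10 mg/kg as a solution in ethanol/TPGS/PEG 300 (5:5:90) given to mouse, dog and monkey. Cmax (μM), AUC (μM × h) and bioavailability F (%) were derived, with F taken against the iv arm.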

[2] = MRT in dog at 2 mg/kg, iv; type: ADME, organism-based, Canis lupus familiaris; settings: in vivo
Method in brief: (§2)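 Dog and monkey iv PK: 2 mg/kg given by iv administration. Clearance (mL min⁻¹ kg⁻¹), Vss, T1/2 (h) and MRT (h) were derived.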

[3] = AUC in dog at 10 mg/kg, po; type: ADME, organism-based, Canis lupus familiaris; settings: in vivo; method in brief: as §1
[4] = AUC in cynomolgus monkey at 10 mg/kg, po; type: ADME, organism-based, Macaca fascicularis; settings: in vivo; method in brief: as §1
[5] = Aqueous solubility of crystalline free base form of compound at pH 7.4; type: physicochemical; settings: aqueous medium
Method in brief: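 Aqueous solubility of the crystalline free base, measured at pH 7.4 and reported in μg/mL.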

[6] = Half life in cynomolgus monkey at 2 mg/kg, iv; type: ADME, organism-based, Macaca fascicularis; settings: in vivo; method in brief: as §2
[7] = Cmax in cynomolgus monkey at 10 mg/kg, po; type: ADME, organism-based, Macaca fascicularis; design: dose 10 mg/kg, route oral; settings: in vivo; method in brief: as §1
[8] = Time during which drug concentration exceed invitro IC50 for TYK2 in mouse whole blood assessed as decrease in IFNalpha-induced STAT1 phosphorylation in C57BL/6 mouse at 30 mg/kg, po via gavage bid for 9 days with first dose given prior to first IL23 challenge and twice a day thereafter; type: ADME, organism-based; settings: in vivo, 216 h
Method in brief: (§3)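 Drug levels were measured in the animals of the IL-23 acanthosis study, dosed orally twice daily. The duration was the time, in hours, that levels stayed at or above the in vitro mouse whole blood IC50 for IFNα-induced pSTAT1.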

[9] = Metabolic stability in rat liver microsomes assessed as half life; type: ADME, Microsome
Method in brief: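 Liver microsomes from human, rat, mouse, dog, cynomolgus monkey and rabbit were incubated with compound. Stability is reported as half-life (T1/2, min). Values are means of at least three separate experiments.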

[10] = Permeability coefficient, Kp across apical to basolateral side in human Caco2 cells; type: ADME, cell-based; settings: Caco-2, read-out: permeability
Method in brief: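 Caco-2 monolayer permeability measured in both directions, apical-to-basal and basal-to-apical, reported as Pc in nm/s. An efflux ratio was calculated from the two directions.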

[11] = Time during which drug concentration exceed invitro IC50 for TYK2 in mouse whole blood assessed as decrease in IFNalpha-induced STAT1 phosphorylation in C57BL/6 mouse at 15 mg/kg, po via gavage bid for 9 days with first dose given prior to first IL23 challenge and twice a day thereafter; type: ADME, organism-based; settings: in vivo, 216 h; method in brief: as §3
[12] = Oral bioavailability in dog at 10 mg/kg; type: ADME, organism-based, Canis lupus familiaris; settings: in vivo; method in brief: as §1
[13] = MRT in cynomolgus monkey at 2 mg/kg, iv; type: ADME, organism-based, Macaca fascicularis; settings: in vivo; method in brief: as §2
hERG (KCNH2) = hERG (KCNH2) (Homo sapiens, UniProt Q12809); assay: Inhibition of human ERG at 10 uM by patch-clamp assay relative to control
Sequence of hERG (KCNH2) (Q12809 whole entry): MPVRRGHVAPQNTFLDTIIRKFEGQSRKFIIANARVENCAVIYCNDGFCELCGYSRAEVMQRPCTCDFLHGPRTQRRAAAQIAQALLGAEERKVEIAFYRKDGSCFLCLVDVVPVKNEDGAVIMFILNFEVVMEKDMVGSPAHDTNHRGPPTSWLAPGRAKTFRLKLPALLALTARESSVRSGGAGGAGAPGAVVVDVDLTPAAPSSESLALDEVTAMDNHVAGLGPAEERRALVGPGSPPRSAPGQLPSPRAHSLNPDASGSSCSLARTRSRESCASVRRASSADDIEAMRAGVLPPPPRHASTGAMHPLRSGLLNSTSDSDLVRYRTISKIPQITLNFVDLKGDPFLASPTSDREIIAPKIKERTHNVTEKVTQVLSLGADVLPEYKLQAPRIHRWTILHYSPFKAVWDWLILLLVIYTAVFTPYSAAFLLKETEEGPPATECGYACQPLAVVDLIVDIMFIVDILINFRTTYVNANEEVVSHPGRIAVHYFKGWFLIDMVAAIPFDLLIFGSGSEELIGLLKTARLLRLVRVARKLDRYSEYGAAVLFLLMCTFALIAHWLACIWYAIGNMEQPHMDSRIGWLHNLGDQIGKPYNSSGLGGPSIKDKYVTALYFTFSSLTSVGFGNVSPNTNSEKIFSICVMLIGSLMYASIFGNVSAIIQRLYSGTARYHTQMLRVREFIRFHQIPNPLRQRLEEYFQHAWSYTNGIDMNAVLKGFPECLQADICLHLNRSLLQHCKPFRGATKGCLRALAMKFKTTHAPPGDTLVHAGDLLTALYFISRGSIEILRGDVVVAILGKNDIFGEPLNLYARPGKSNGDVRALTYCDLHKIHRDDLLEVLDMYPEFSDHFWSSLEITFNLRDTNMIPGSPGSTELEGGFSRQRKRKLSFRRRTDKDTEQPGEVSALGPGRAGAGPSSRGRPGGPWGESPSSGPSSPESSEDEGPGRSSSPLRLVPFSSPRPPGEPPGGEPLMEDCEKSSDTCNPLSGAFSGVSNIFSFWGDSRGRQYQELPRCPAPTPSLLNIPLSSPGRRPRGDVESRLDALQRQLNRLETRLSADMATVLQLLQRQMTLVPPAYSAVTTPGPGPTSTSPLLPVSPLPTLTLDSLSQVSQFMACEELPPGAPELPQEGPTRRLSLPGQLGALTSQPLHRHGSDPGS
Method in brief: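 hERG potassium channel patch clamp assay, read as percent inhibition at 10 μM (n = 7).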

SMILES: [2H]C([2H])([2H])NC(=O)c1nnc(NC(=O)C2CC2)cc1Nc1cccc(-c2ncn(C)n2)c1OC [DEUCRAVACITINIB]
- AUC [1]: 36.4 µM·h
- MRT [2]: 5.5 h
- AUC [3]: 73.6 µM·h
- AUC [4]: 75.7 µM·h
- solubility [5]: 5.2 µg/mL (≈ 12.2 µM)
- half-life [6]: 5.3 h
- Cmax [7]: 5.9 µM
- T>IC50 [8]: 24 h
- half-life [9]: > 2 h
- Papp A→B [10]: 7 ×10⁻⁶ cm/s
- T>IC50 [11]: 21 h
- bioavailability [12]: 128%
- MRT [13]: 7 h
- inhibition at 10 µM (hERG (KCNH2)): 26%
